Here are results for 19 compounds from ChEMBL document CHEMBL1133298, “N1-Arylsulfonyl-N2-(1-aryl)ethyl-3-phenylpropane-1,2-diamines as novel calcimimetics acting on the calcium sensing receptor” (Bioorg Med Chem Lett, 2000).

This assay has as its target T1, Extracellular calcium-sensing receptor (Rattus norvegicus) (UniProt P48442).
T1 sequence (whole entry): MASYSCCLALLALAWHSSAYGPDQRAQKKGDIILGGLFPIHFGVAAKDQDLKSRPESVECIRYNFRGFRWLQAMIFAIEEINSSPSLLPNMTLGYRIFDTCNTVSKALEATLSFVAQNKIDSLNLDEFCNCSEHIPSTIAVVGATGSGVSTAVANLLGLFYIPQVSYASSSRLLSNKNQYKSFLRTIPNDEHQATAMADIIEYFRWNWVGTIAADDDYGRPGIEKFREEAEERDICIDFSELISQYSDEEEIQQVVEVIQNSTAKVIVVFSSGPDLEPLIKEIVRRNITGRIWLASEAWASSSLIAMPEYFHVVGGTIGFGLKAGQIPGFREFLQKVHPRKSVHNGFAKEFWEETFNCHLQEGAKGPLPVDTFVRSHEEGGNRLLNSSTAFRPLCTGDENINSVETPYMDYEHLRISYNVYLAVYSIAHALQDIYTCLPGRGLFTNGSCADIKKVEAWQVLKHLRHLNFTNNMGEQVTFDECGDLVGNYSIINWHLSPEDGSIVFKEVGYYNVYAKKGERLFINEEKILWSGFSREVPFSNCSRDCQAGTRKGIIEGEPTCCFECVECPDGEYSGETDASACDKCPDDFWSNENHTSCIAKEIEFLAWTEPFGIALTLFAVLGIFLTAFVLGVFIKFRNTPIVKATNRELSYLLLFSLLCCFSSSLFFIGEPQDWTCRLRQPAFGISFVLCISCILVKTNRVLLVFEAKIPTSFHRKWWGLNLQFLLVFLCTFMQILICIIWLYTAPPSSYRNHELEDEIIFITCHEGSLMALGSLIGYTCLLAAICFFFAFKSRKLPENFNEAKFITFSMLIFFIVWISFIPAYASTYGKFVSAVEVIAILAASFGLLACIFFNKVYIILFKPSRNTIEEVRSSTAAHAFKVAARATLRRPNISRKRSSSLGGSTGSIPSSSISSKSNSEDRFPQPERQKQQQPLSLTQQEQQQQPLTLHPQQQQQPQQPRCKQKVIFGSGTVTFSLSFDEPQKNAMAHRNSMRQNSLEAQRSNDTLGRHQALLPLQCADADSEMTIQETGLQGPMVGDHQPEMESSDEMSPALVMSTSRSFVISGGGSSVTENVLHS
Briefly: Compound was evaluated for accumulation of [3H]- IP in CHO (CaSR) cells expressing rat cloned calcium sensing receptor. The assay is classed as functional, cell-based. In short, it runs like this: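 CHO cells stably transfected with calcium sensing receptor cloned from rat brain. Grown in basal Ham's F-12 (0.3 mM Ca2+, 0.6 mM Mg2+) and prelabeled overnight with 0.5 µCi/mL myo-[3H]inositol. Drugs were made up at 10 mM in ethanol (stock), diluted in basal medium and tested at 10 µM with 2 mM extracellular Ca2+ at 37 °C. [3H]IP accumulation (phospholipase C activity) is given as % of the maximal response to 10 mM Ca2+, mean ±S.E.M.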
Take `CC(NCC(Cc1ccccc1)NS(=O)(=O)c1ccc(N)cc1)c1ccccc1` (centres undefined): the Accumulation was determined as 2%. In the case of `COc1ccc(CC(CNC(C)c2cccc3ccccc23)NS(=O)(=O)c2ccc(OC)cc2)cc1` (centres undefined) it was 45%; in that of `COc1ccc(S(=O)(=O)NC(CNC(C)c2cccc3ccccc23)Cc2ccccc2)cc1OC` (centres undefined), 97%. Consider `CC(NCC(Cc1ccccc1)NS(=O)(=O)c1cccc(Cl)c1)c1cccc2ccccc12` (centres undefined), for which the Accumulation amounted to 83%.

As for `CC(NCC(Cc1ccccc1)NS(=O)(=O)c1ccccc1Cl)c1cccc2ccccc12` (centres undefined), the Accumulation was 79%.

In the case of `CC(NCC(Cc1ccccc1)NS(=O)(=O)c1ccc([N+](=O)[O-])cc1)c1ccccc1` (centres undefined), the Accumulation was found to be 8%. On to `COc1ccc(S(=O)(=O)NC(CNC(C)c2cccc3ccccc23)Cc2ccccc2Cl)cc1` (centres undefined), for which the Accumulation was 60%. In the case of `CC(NCC(Cc1ccccc1)NS(=O)(=O)c1ccc([N+](=O)[O-])cc1)c1cccc2ccccc12` (centres undefined) it was 28%; in that of `CC(NCC(Cc1ccccc1)NS(=O)(=O)c1ccc(C(F)(F)F)cc1)c1cccc2ccccc12` (centres undefined), 27%; in that of `CC(NCC(Cc1ccccc1)NS(=O)(=O)c1ccccc1)c1cccc2ccccc12` (centres undefined), 78%. On to `COc1ccc(S(=O)(=O)NC(CNC(C)c2cccc3ccccc23)Cc2ccc3c(c2)OCO3)cc1` (centres undefined), for which the Accumulation is 47%. For the compound `COc1ccc(S(=O)(=O)NC(CNC(C)c2cccc3ccccc23)Cc2ccccc2)cc1` (centres undefined), the Accumulation was 80%. In the case of `CC(NCC(Cc1ccccc1)NS(=O)(=O)c1ccc(Cl)cc1)c1cccc2ccccc12` (centres undefined) it was 38%. `COc1ccc(S(=O)(=O)NC(CNC(C)c2cccc(OC)c2)Cc2ccccc2)cc1` (centres undefined): the Accumulation is 34%. For `COc1cccc(C(C)NCC(Cc2ccccc2)NS(=O)(=O)c2ccc(C)cc2)c1` (centres undefined), the Accumulation turned out to be 36%. Consider `Cc1ccc(S(=O)(=O)NC(CNC(C)c2cccc3ccccc23)Cc2ccccc2)cc1` (centres undefined), for which the Accumulation stood at 68%. In the case of `COc1cccc([C@@H](C)NCCCc2ccccc2Cl)c1` it was 106%; in that of `COc1ccc(S(=O)(=O)NC(CNC(C)c2cccc3ccccc23)Cc2ccccc2OC)cc1` (centres undefined), 65%; in that of `Cc1ccc(S(=O)(=O)NC(CNC(C)c2ccccc2)Cc2ccccc2)cc1` (centres undefined), 16%.
